Measured values reported in ChEMBL document CHEMBL1155167, “Fluoroquinolone resistance in atypical pneumococci and oral streptococci: evidence of horizontal gene transfer of fluoroquinolone resistance determinants from Streptococcus pneumoniae” (2007).

Experiments:
Type in all cases: functional
Streptococcus oralis [1] = assay: Antimicrobial activity against Streptococcus oralis HK587 with gyrA Ser114Gly, and parC Ser52Gly, Asn91Asp mutation by broth dilution method
In short: (§1)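 Ciprofloxacin and levofloxacin MICs were determined by broth dilution following CLSI (formerly NCCLS) guidance. S. pneumoniae ATCC 6303 and ATCC 49619 served as control strains. Reference strains were S. mitis ATCC 49456 and S. oralis ATCC 10557. The clinical isolates came from patients at a Hong Kong teaching hospital.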

Streptococcus oralis [2] = assay: Antimicrobial activity against Streptococcus oralis HK122 with gyrA Ser114Gly, and parC Ser52Gly, Asn91Asp mutation by broth dilution method; in short: as §1
Streptococcus oralis [3] = assay: Antimicrobial activity against Streptococcus oralis HK574 with gyrA Ser114Gly, Leu155Val, gyrB Ile385Val, Met483Thr, Ser494Thr and parC Ser52Gly, Asn91Asp mutation by broth dilution method; in short: as §1
Streptococcus oralis [4] = assay: Antimicrobial activity against Streptococcus oralis HK62 with gyrA Ser114Gly, and parC Ser52Gly, Asn91Asp mutation by broth dilution method; in short: as §1
Streptococcus viridans [5] = assay: Antimicrobial activity against Viridans streptococcus L26 gyrA Ser81Phe and parC Lys137Asn mutation by broth dilution method; in short: as §1
Streptococcus mitis [6] = assay: Antimicrobial activity against Streptococcus mitis ATCC 49456 with gyrA Ser114Gly, and parC Ser52Gly, Asn91Asp, Glu135Asp mutation by broth dilution method; in short: as §1
Streptococcus oralis [7] = assay: Antimicrobial activity against Streptococcus oralis HK553 with gyrA Ser114Gly, and parC Ser52Gly, Asn91Asp mutation by broth dilution method; in short: as §1
Streptococcus oralis [8] = assay: Antimicrobial activity against Streptococcus oralis HK312 with gyrA Ser114Gly, and parC Ser52Gly, Asn91Asp mutation by broth dilution method; in short: as §1
Streptococcus mitis [9] = assay: Antimicrobial activity against Streptococcus mitis HK137453 with gyrA Ser114Gly, and parC Ser52Gly, Asn91Asp mutation by broth dilution method; in short: as §1
Streptococcus mitis [10] = assay: Antimicrobial activity against Streptococcus mitis HK125807 with gyrA Ser114Gly, and parC Ser52Gly, Asn91Asp mutation by broth dilution method; in short: as §1
Streptococcus mitis [11] = assay: Antimicrobial activity against Streptococcus mitis HK467 with gyrA Ser114Gly, Leu155Val and parC Ser52Gly, Asn91Asp, mutation by broth dilution method; in short: as §1
Streptococcus oralis [12] = assay: Antimicrobial activity against Streptococcus oralis HK300 with gyrA Ser114Gly, and parC Ser52Gly, Asn91Asp mutation by broth dilution method; in short: as §1
Streptococcus viridans [13] = assay: Antimicrobial activity against Viridans streptococcus L18 with gyrA Ser114Gly, Asp142Asn, gyrB Ser494Thr and parE Ile460Val mutation by broth dilution method; in short: as §1
Streptococcus oralis [14] = assay: Antimicrobial activity against Streptococcus oralis HK417 with gyrA Ser114Gly, and parC Ser52Gly, Asn91Asp mutation by broth dilution method; in short: as §1
Streptococcus oralis [15] = assay: Antimicrobial activity against Streptococcus oralis HK232 with gyrA Ser114Gly, and parC Ser52Gly, Asn91Asp mutation by broth dilution method; in short: as §1
Streptococcus mitis [16] = assay: Antimicrobial activity against Streptococcus mitis HK677 with gyrA Ser81Leu, Ser114Gly, gyrB Ser494Thr, parC Ser52Gly, Asp83Tyr, Asn91Asp and parE Arg447Ser mutation by broth dilution method; in short: as §1
Streptococcus viridans [17] = assay: Antimicrobial activity against Viridans streptococcus L16 with gyrA Ser114Gly, gyrB Ser494Thr and parC Ser52Gly, Asn91Asp mutation by broth dilution method; in short: as §1
Streptococcus oralis [18] = assay: Antimicrobial activity against Streptococcus oralis HK123 with gyrA Ser114Gly, and parC Ser52Gly, Asn91Asp mutation by broth dilution method; in short: as §1
Streptococcus viridans [19] = assay: Antimicrobial activity against Viridans streptococcus L2 with gyrA Ser114Gly, gyrB Ser494Thr and parC Ser52Gly, Asn91Asp mutation by broth dilution method; in short: as §1
Streptococcus mitis [20] = assay: Antimicrobial activity against Streptococcus mitis HK141 with gyrA Ser114Gly, and parC Ser52Gly, Asn91Asp mutation by broth dilution method; in short: as §1
Streptococcus oralis [21] = assay: Antimicrobial activity against Streptococcus oralis HK299 with gyrA Ser114Gly, and parC Ser52Gly, Asn91Asp mutation by broth dilution method; in short: as §1
Streptococcus oralis [22] = assay: Antimicrobial activity against Streptococcus oralis HK579 with gyrA Ser114Gly, and parC Ser52Gly, Asn91Asp mutation by broth dilution method; in short: as §1
Streptococcus mitis [23] = assay: Antimicrobial activity against Streptococcus mitis HK260 with gyrA Ser114Gly, and parC Ser52Gly, Asn91Asp mutation by broth dilution method; in short: as §1
Streptococcus mitis [24] = assay: Antimicrobial activity against Streptococcus mitis HK135786 with gyrA Ser114Gly, and parC Ser52Gly, Asn91Asp mutation by broth dilution method; in short: as §1
Streptococcus oralis [25] = assay: Antimicrobial activity against Streptococcus oralis HK575 with gyrA Ser114Gly, Leu155Val and parC Ser52Gly, Asn91Asp, Pro140Ser mutation by broth dilution method; in short: as §1
Streptococcus oralis [26] = assay: Antimicrobial activity against Streptococcus oralis HK496 with gyrA Ser114Gly, and parC Ser52Gly, Asn91Asp mutation by broth dilution method; in short: as §1
Streptococcus oralis [27] = assay: Antimicrobial activity against Streptococcus oralis HK816 with gyrA Ser81Leu, Ser114Gly and parC Ser52Gly, Ser79Tyr, Asn91Asp mutation by broth dilution method; in short: as §1
Streptococcus mitis [28] = assay: Antimicrobial activity against Streptococcus mitis HK666 with gyrA Ser114Gly, and parC Ser52Gly, Asn91Asp, Glu135Asp mutation by broth dilution method; in short: as §1
Streptococcus viridans [29] = assay: Antimicrobial activity against Viridans streptococcus L21 with gyrB Ser494Thr and parC Lys137Asn mutation by broth dilution method; in short: as §1
Streptococcus viridans [30] = assay: Antimicrobial activity against Viridans streptococcus L19 with gyrA Ser114Gly, gyrB Ser494Thr, parC Ser52Gly, Asn91Asp and parE Ile460Val mutation by broth dilution method; in short: as §1
Streptococcus viridans [31] = assay: Antimicrobial activity against Viridans streptococcus L7 with gyrA Ser114Gly, gyrB Ser494Thr and parC Ser52Gly, Asn91Asp mutation by broth dilution method; in short: as §1
Streptococcus oralis [32] = assay: Antimicrobial activity against Streptococcus oralis HK754 with gyrA Ser81Leu, Ser114Gly, gyrB Ser494Thr, parC Ser52Gly, Asp83Tyr, Asn91Asp and parE Arg447Ser mutation by broth dilution method; in short: as §1
Streptococcus viridans [33] = assay: Antimicrobial activity against Viridans streptococcus L17 with gyrA Ser114Gly, gyrB Ser494Thr and parC Ser52Gly, Asn91Asp mutation by broth dilution method; in short: as §1
Streptococcus oralis [34] = assay: Antimicrobial activity against Streptococcus oralis HK271 with gyrA Ser114Gly, and parC Ser52Gly, Asn91Asp mutation by broth dilution method; in short: as §1
Streptococcus viridans [35] = assay: Antimicrobial activity against Viridans streptococcus L20 with gyrB Ser494Thr, parC Ser52Gly and Asn91Asp mutation by broth dilution method; in short: as §1
Streptococcus oralis [36] = assay: Antimicrobial activity against Streptococcus oralis HK386 with gyrA Ser114Gly, and parC Ser52Gly, Asn91Asp mutation by broth dilution method; in short: as §1
Streptococcus mitis [37] = assay: Antimicrobial activity against Streptococcus mitis HK680 with gyrA Ser114Gly, and parC Ser52Gly, Asn91Asp mutation by broth dilution method; in short: as §1
Streptococcus oralis [38] = assay: Antimicrobial activity against Streptococcus oralis HK51with gyrA Ser114Gly, and parC Ser52Gly, Asn91Asp mutation by broth dilution method; in short: as §1
Streptococcus oralis [39] = assay: Antimicrobial activity against Streptococcus oralis ATCC 10557 with gyrA Ser114Gly, and parC Ser52Gly, Asn91Asp mutation by broth dilution method; in short: as §1
Streptococcus mitis [40] = assay: Antimicrobial activity against Streptococcus mitis HK651 with gyrA Ser114Gly, and parC Ser52Gly, Asn91Asp mutation by broth dilution method; in short: as §1
Streptococcus oralis [41] = assay: Antimicrobial activity against Streptococcus oralis HK619 with gyrA Ser114Gly, and parC Ser52Gly, Asn91Asp mutation by broth dilution method; in short: as §1
Streptococcus mitis [42] = assay: Antimicrobial activity against Streptococcus mitis HK29 with gyrA Ser114Gly, and parC Ser52Gly, Asn91Asp mutation by broth dilution method; in short: as §1
Streptococcus mitis [43] = assay: Antimicrobial activity against Streptococcus mitis HK188 with gyrA Ser114Gly, and parC Ser52Gly, Asn91Asp, Glu135Asp mutation by broth dilution method; in short: as §1

Compound `C[C@H]1COc2c(N3CCN(C)CC3)c(F)cc3c(=O)c(C(=O)O)cn1c23.C[C@H]1COc2c(N3CCN(C)CC3)c(F)cc3c(=O)c(C(=O)O)cn1c23.O` [LEVOFLOXACIN] has an MIC (Streptococcus oralis [1]) of 2 µg/mL, an MIC (Streptococcus oralis [2]) of 1 µg/mL and an MIC (Streptococcus oralis [3]) of 2 µg/mL. The MIC (Streptococcus oralis [4]) was 1 µg/mL, the MIC (Streptococcus viridans [5]) was 16 µg/mL and the MIC (Streptococcus mitis [6]) was 1 µg/mL. It also gave an MIC (Streptococcus oralis [7]) of 1 µg/mL, an MIC (Streptococcus oralis [8]) of 1 µg/mL and an MIC (Streptococcus mitis [9]) of 1 µg/mL. It also gave an MIC (Streptococcus mitis [10]) of 1 µg/mL, an MIC (Streptococcus mitis [11]) of 1 µg/mL and an MIC (Streptococcus oralis [12]) of 1 µg/mL. For the same compound, the MIC (Streptococcus viridans [13]) was 2 µg/mL, the MIC (Streptococcus oralis [14]) was 1 µg/mL and the MIC (Streptococcus oralis [15]) was 1 µg/mL. The MIC (Streptococcus mitis [16]) was ≥ 32 µg/mL, the MIC (Streptococcus viridans [17]) was 1 µg/mL and the MIC (Streptococcus oralis [18]) was 1 µg/mL. The MIC (Streptococcus viridans [19]) was 2 µg/mL, the MIC (Streptococcus mitis [20]) was 0.5 µg/mL and the MIC (Streptococcus oralis [21]) was 2 µg/mL. The MIC (Streptococcus oralis [22]) was 2 µg/mL, the MIC (Streptococcus mitis [23]) was < 0.25 µg/mL and the MIC (Streptococcus mitis [24]) was 1 µg/mL. The MIC (Streptococcus oralis [25]) was 1 µg/mL, the MIC (Streptococcus oralis [26]) was 1 µg/mL and the MIC (Streptococcus oralis [27]) was 32 µg/mL. It also gave an MIC (Streptococcus mitis [28]) of 2 µg/mL, an MIC (Streptococcus viridans [29]) of 2 µg/mL and an MIC (Streptococcus viridans [30]) of 2 µg/mL. For the same compound, the MIC (Streptococcus viridans [31]) was 2 µg/mL, the MIC (Streptococcus oralis [32]) was ≥ 32 µg/mL and the MIC (Streptococcus viridans [33]) was 1 µg/mL. It also gave an MIC (Streptococcus oralis [34]) of 1 µg/mL, an MIC (Streptococcus viridans [35]) of 2 µg/mL and an MIC (Streptococcus oralis [36]) of 2 µg/mL. It also gave an MIC (Streptococcus mitis [37]) of 1 µg/mL, an MIC (Streptococcus oralis [38]) of 2 µg/mL and an MIC (Streptococcus oralis [39]) of 1 µg/mL. The MIC (Streptococcus mitis [40]) was 0.5 µg/mL, the MIC (Streptococcus oralis [41]) was 2 µg/mL and the MIC (Streptococcus mitis [42]) was 2 µg/mL. For the same compound, the MIC (Streptococcus mitis [43]) was 0.5 µg/mL.
